Test results: ChEMBL document CHEMBL1149332, “Synthesis of benzoylpyrimidines as antagonists of the corticotropin-releasing factor-1 receptor” (Bioorg Med Chem Lett, 2004)

Tests used:
[1] = biological target: T1, Corticotropin-releasing factor receptor 1 (Homo sapiens, UniProt P34998); experiment: Binding affinity for recombinant human CRF1 receptor
T1 sequence (P34998 whole entry): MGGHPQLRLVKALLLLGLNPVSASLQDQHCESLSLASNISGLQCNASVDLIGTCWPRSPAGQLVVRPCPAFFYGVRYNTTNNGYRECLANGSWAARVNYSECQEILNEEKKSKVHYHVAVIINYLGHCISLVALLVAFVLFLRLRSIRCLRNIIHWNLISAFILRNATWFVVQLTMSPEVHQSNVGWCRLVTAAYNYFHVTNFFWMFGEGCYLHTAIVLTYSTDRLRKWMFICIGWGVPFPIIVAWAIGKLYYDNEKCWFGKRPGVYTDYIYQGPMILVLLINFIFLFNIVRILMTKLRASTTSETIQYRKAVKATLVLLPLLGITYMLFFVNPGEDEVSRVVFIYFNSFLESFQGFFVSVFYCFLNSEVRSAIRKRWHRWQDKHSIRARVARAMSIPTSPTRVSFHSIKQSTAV

[2] = biological target: T1, Corticotropin-releasing factor receptor 1; experiment: Inhibition of CRF-stimulated cAMP production in cells expressing CRF1 receptor
How it was run: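 CHO cells expressing the CRF1 receptor; antagonism of CRF-stimulated cAMP production measured over a range of compound concentrations, with IC50 taken from the concentration-response.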

[3] = biological target: Corticotropin releasing factor receptor (Rattus norvegicus, UniProt P47866+P35353); experiment: Inhibition of CRF-stimulated ACTH release in primary rat anterior pituitary cells; type: functional, cell-based; details: pituitary gland cell

CCCN(CC1CC1)c1cc(C(=O)c2c(OC)cc(OC)cc2OC)nc(C)n1
Ki [1]: 1.1 µM

CCCN(CC1CC1)c1nc(C)nc(C(=O)c2ccccc2C)c1C
Ki [1]: 0.81 µM

CCCN(CC1CC1)c1nc(C)nc(C(=O)c2c(OC)cc(OC)cc2OC)c1C
Ki [1]: 0.038 µM
IC50 [2]: 1 µM

CCCN(CC1CC1)c1nc(C)nc(C(C)(C)c2c(OC)cc(OC)cc2OC)c1C
Ki [1]: > 10 µM

CCCN(CC1CC1)c1nc(C)nc(C(=O)c2c(C)c(C)c(C)c(C)c2C)c1C
Ki [1]: 5.1 µM

C=CCc1c(C(=O)c2c(C)cc(C)cc2C)nc(C)nc1N(CCC)CC1CC1
Ki [1]: 0.031 µM

CCCN(CCO)c1nc(C)nc(C(=O)c2c(C)cc(C)cc2C)c1C
Ki [1]: 0.54 µM

CCN(c1ccccc1)c1nc(C)nc(C(=O)c2c(C)cc(C)cc2C)c1C
Ki [1]: 0.47 µM

Cc1cc(C)c(C(=O)c2nc(C)nc(N3CCCC3)c2C)c(C)c1
Ki [1]: > 10 µM

C=CCN(CC=C)c1nc(C)nc(C(=O)c2c(C)cc(C)cc2C)c1C
Ki [1]: 0.038 µM

CCCN(CC1CC1)c1nc(C)nc(C(=O)c2c(CC)cc(CC)cc2CC)c1C
Ki [1]: 0.013 µM

CCCN(CC1CC1)c1cc(C)nc(C(=O)c2c(OC)cc(OC)cc2OC)n1
Ki [1]: 0.63 µM

CCCN(CCC)c1nc(C)nc(C(=O)c2c(C)cc(C)cc2C)c1C
Ki [1]: 0.058 µM

CCC(CC)Nc1nc(C)nc(C(=O)c2c(C)cc(C)cc2C)c1C
Ki [1]: 0.22 µM

CCCN(CC1CC1)c1nc(C)nc(C(=O)c2ccc(OC)cc2OC)c1C
Ki [1]: 0.81 µM

CCCN(CC1CC1)c1nc(C)nc(C(O)c2c(C)cc(C)cc2C)c1C (centres undefined)
Ki [1]: 0.079 µM

CCCN(CC1CC1)c1nc(C)nc(C(=O)c2c(C)cc(C)cc2C)c1CC
Ki [1]: 0.055 µM

CCCN(CC1CC1)c1nc(C)nc(C(=O)c2c(C)cc(C)cc2C)c1C
IC50 [3]: 0.98 µM
Ki [1]: 0.015 µM
IC50 [2]: 1.2 µM

CCCN(CC1CC1)c1nc(C)nc(C(O)c2c(CC)cc(CC)cc2CC)c1C (centres undefined)
Ki [1]: 0.36 µM

COC[C@@H]1CCCN1c1nc(C)nc(C(=O)c2c(C)cc(C)cc2C)c1C
Ki [1]: 0.38 µM

CCCN(CC1CC1)c1nc(C)nc(Cc2c(OC)cc(OC)cc2OC)c1C
Ki [1]: 0.026 µM

C=C(c1nc(C)nc(N(CCC)CC2CC2)c1C)c1c(OC)cc(OC)cc1OC
Ki [1]: 0.56 µM

Cc1cc(C)c(C(=O)c2nc(C)nc(N3CCOCC3)c2C)c(C)c1
Ki [1]: > 10 µM

CCCN(CC1CC1)c1cc(C(=O)c2c(C)c(C)c(C)c(C)c2C)nc(C)n1
Ki [1]: > 10 µM

CCCN(CC1CC1)c1cc(C(=O)c2c(C)cc(C)cc2C)nc(C)n1
Ki [1]: 0.2 µM

CCCN(CC1CC1)c1nc(C)nc(Nc2c(Cl)cc(Cl)cc2Cl)c1Cl
Ki [1]: 0.0027 µM
